Most compounds without a hit are left out; they make up all but 1.7% or so of the library.
LMPTP inh – LMPTP phosphatase inhibitors, primary screen, biochemical, fluorescence intensity, uHTS; inhibition, % at 20 µM; Low molecular weight phosphotyrosine protein phosphatase (Homo sapiens), P24666; recombinant LMPTP-A, OMFP fluorogenic substrate; 0.22% of 360,000 active;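 active means compounds that cut the enzyme signal by at least half of the control window in the single-dose screen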
Target sequence (P24666 whole entry, looked up): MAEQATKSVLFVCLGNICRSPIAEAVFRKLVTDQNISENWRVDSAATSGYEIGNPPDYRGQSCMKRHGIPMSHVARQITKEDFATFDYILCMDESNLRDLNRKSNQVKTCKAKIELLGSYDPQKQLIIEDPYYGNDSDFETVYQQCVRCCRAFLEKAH
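Test system: LMPTP-A, protein tyrosine phosphatase of low molecular weight; Input: 0.625 nM enzyme; Incubation: 50 min dark incubation at room temperature; Signal: endpoint fluorescence intensity from OMFP dephosphorylation; Read-out basis: % inhibition versus control wells.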
SUMO1-SIM PPI – modulators of SUMO1 protein-protein interactions, primary screen, biochemical, uHTS; SUMO1 binding to a labelled peptide, TR-FRET, 1 h; inhibition, % at 20 µM; 0.33% of 360,000 active; in the data active means inhibition above about 37%
Target sequence (P63165 whole entry, looked up): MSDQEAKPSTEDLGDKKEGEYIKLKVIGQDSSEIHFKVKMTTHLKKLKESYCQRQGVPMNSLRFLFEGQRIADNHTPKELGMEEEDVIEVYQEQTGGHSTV
STEP block – STEP phosphatase inhibitors, primary screen, biochemical, fluorescence intensity, uHTS; recombinant STEP, OMFP fluorogenic substrate; inhibition, % at 20 µM; 0.25% of 360,000 active; AID 588621, 2011;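 active means inhibition at 20 µM, scaled per plate between control wells, above about 37%, limit read from the data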
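material = STEP tyrosine phosphatase | reagent = fluorogenic phosphatase substrate OMFP at 25 µM final | doses = single compound dose of 20 µM, 1% DMSO final | schedule = 20 min reaction, room temperature, in the dark | measured by = fluorescence, 480/540 nm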
Scp-1 inhibitor – Scp-1 phosphatase inhibitors, primary screen, biochemical, colorimetric, uHTS; inhibition, % at 20 µM; Recombinant Scp1, phosphopeptide, malachite green phosphate absorbance; 0.88% of 340,000 active; Carboxy-terminal domain RNA polymerase II polypeptide A small phosphatase 1 (Homo …;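 active means inhibition above about 50% at 20 µM, limit read from the data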
Target sequence (Q9GZU7 76-261 limits assumed): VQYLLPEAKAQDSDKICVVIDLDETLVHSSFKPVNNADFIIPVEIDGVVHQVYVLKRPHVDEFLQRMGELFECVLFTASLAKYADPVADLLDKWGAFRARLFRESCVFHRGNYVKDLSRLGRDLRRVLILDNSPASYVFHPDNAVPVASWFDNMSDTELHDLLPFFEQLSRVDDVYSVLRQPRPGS
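Material: truncated SCP-1 phosphatase (76-261aa) / Buffer or medium: 50 mM Tris acetate pH 5.5, 0.005% Tween-20, 10 mM MgCl2 / Compound dosing: one concentration, 20 µM, with 1.0% DMSO / Incubation: 45 min room-temperature reaction, 5 min colour, 30 min stabiliser / Detection: colorimetric free-phosphate detection, absorbance 630 nm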
DNMT1 inh – human DNMT1 methyltransferase inhibitors, primary screen, biochemical, molecular beacon, fluorescence, HinP1I cleavage, uHTS; DNA (cytosine-5)-methyltransferase 1 (Homo sapiens), P26358; inhibition (reported as % activation of signal), % at 10 µM; 0.83% of 360,000 active; AID 588458, 2011; in the data active means inhibition above about 50%
Scp1 confirm – Scp-1 phosphatase inhibitors, retest, confirmation, biochemical, colorimetric, single concentration; shares compounds with Scp-1 inhibitor; recombinant SCP-1 catalytic domain, phosphate release, malachite green absorbance; inhibition, % at 20 µM; 61% of 2,500 active; AID 540281, 2011
Scp-1 MG ctr – colorimetric readout interference by compounds, confirmation, artefact control for Scp-1 inhibitor project, biochemical, single concentration. shares compounds with Scp-1 inhibitor. Colorimetric interference counterscreen, malachite green absorbance 630 nm. apparent inhibition (interference), % at 20 µM. 2,500 tested, under 10 active. AID 540313, 2011;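 further: compounds added after enzyme reaction finished so only phosphate colour detection is probed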
Scp-1 Tm shift – Scp-1 binding by thermal shift, confirmation, orthogonal assay for Scp-1 inhibitor project, biophysical, differential scanning fluorimetry; shares compounds with Scp-1 inhibitor; Recombinant SCP1, Sypro Orange thermal shift Tm; thermal shift relative to vanadate control, % at 40 µM; 25% of 1,500 active; AID 540329, 2011;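 active means substances whose mean melting-temperature shift, as a percentage of the reference inhibitor's shift, reaches about 5.3%, limit read from the data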
A number is an active result; . = inactive; / = no result shown.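 How the source made its calls, unless noted: active means inhibition of at least 30% at 20 µM; inactive means the rest.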

SMILES | LMPTP inh | SUMO1-SIM PPI | STEP block | Scp-1 inhibitor | DNMT1 inh | Scp1 confirm | Scp-1 MG ctr | Scp-1 Tm shift
O=C(O)c1ccc(CNc2ccccc2C(=O)O)cc1 | . | . | . | 52.6 | . | 54.1 | . | .
O=C(N/N=C/c1cccc(OC2CSC2)c1)c1ccccc1O | . | . | . | 96 | . | 59 | . | .
O=c1c(O[C@@H]2O[C@H](CO)C(O)C2O)c(-c2ccc(O)c(O)c2)oc2cc(O)cc(O)c12 (some centres not stated) | . | . | . | . | . | / | / | /
O=C(NCCC1CCCCN1S(=O)(=O)c1ccc(F)cc1)C(=O)NCCN1CCOCC1 (configuration not stated) | . | . | . | . | . | / | / | /
CCCCCCCCN1C(=O)[C@H](CC(=O)NCCCOC)C[C@@]2(C(=O)OCC)CCCC=C12 | . | . | / | / | / | / | / | /
CCOc1ccc(Nc2ccc(N)c(S(=O)(=O)O)c2)cc1 | 74 | 37 | 81 | 84 | 87 | 66 | . | 20
O=C(CSc1nnc(COc2ccccc2)n1Cc1ccco1)NCc1ccco1 | . | . | . | 87.6 | . | 67.3 | . | .
C/C(N)=C(/C#N)C(=O)CN1C(=O)NC(Cc2c[nH]c3ccccc23)C1=O (configuration not stated) | . | . | . | 65.3 | . | 59.9 | . | .
CCSC1=N/C(=C\c2ccc(OC)cc2)C(=O)N1 | . | . | . | 50 | . | . | . | /
N#C/C(=C\c1cc2c(cc1Br)OCO2)c1ccc(C(=O)O)cc1 | . | . | . | 51.7 | . | 67.6 | . | .
C[C@H](CO)N1C[C@H](C)[C@@H](CN(C)C(=O)Nc2ccccc2)Oc2ccc(NS(=O)(=O)c3cn(C)cn3)cc2C1=O | . | . | . | 71.1 | . | . | . | /
Cc1cccc2cc(C(c3nnnn3C(C)(C)C)N(Cc3ccco3)CC3CCCO3)c(=O)[nH]c12 (configuration not stated) | . | . | . | 61 | . | 53 | . | .
Cc1cccc(OCCOCCN2CCOCC2)c1C | . | . | . | 51 | . | . | . | /
CCN(CC)S(=O)(=O)c1cc(NS(=O)(=O)c2cccc(C(=O)O)c2)ccc1C | . | . | . | . | . | / | / | /
CCOC(=O)C1(Cc2ccccc2)C(=O)Nc2ccccc21 (configuration not stated) | . | . | . | . | . | / | / | /
N#C/C(=C\c1c[nH]c2ccc(Br)cc12)c1ccccn1 | . | . | . | . | . | / | / | /
O=C(Nc1cccc(S(=O)(=O)N2CCOCC2)c1)c1cnn2c(C(F)F)cc(-c3ccccc3)nc12 | . | . | . | . | . | / | / | /
CCn1c(CNC(=O)c2ccc(Cl)cc2)nnc1SCC(=O)NC1=NCCS1 | . | . | . | . | . | / | / | /
O=C(COC(=O)c1ccc(S(=O)(=O)NCc2ccco2)cc1)Nc1ccc(Cl)cn1 | . | . | . | 60 | . | 64 | . | 6.4
CCOC(Cn1c(SCc2cc(C(C)=O)ccc2OC)nc2ccccc2c1=O)OCC | . | . | . | . | . | / | / | /
O=[N+]([O-])c1ccc2cc[nH]c2c1 | . | . | . | 61.4 | . | . | . | /
OC(COC1CCCCC1)CN1CCCCC1 (configuration not stated) | . | . | . | 55 | . | . | . | /
COCCN(C(=O)Cn1nnc2ccccc21)C(C(=O)NC1CCCCC1)c1ccc(OC)cc1OC (configuration not stated) | . | . | . | 71 | . | 48 | . | .
O=C(Nc1ccc2ncccc2c1)c1ccccc1Cl | . | . | . | 56.7 | . | . | . | /
O=C(/C=C\Nc1ccc2c(c1)OCO2)c1cccs1 | . | . | . | . | . | / | / | /
SMILES | LMPTP inh | SUMO1-SIM PPI | STEP block | Scp-1 inhibitor | DNMT1 inh | Scp1 confirm | Scp-1 MG ctr | Scp-1 Tm shift
CC(=O)Nc1ccc(/C(C)=N/NC(=O)c2ccc(COc3ccccc3Cl)o2)cc1 | . | . | . | 104.0 | . | 65.1 | . | .
Cc1cccc2cc(C#N)c(SCC(=O)NCC3CCCO3)nc12 (configuration not stated) | . | . | . | . | . | / | / | /
O=C1CCCN1CC(O)CS(=O)(=O)Cc1ccc(Cl)cc1 (configuration not stated) | . | . | . | . | . | . | . | /
O=C(CN1C(=O)NC2(CCCC2)C1=O)Nc1cccc(C(F)(F)F)c1 | . | . | . | . | . | / | / | /
CO/N=C(\C(=O)N[C@@H]1C(=O)N2C(C(=O)O)=C(COC(N)=O)CS[C@H]12)c1ccco1 | . | . | . | 69.7 | . | 67.2 | . | 8.0
CC(Oc1ccc(C#N)cc1)C(=O)Nc1ccc(-n2cnnn2)cc1 (configuration not stated) | . | . | . | . | . | / | / | /
Nc1c(CNCc2nnn(Cc3ccccc3)c2N)nnn1Cc1ccccc1 | . | . | . | / | . | / | / | /
COc1ccc(CCNC(=O)C2CCN(S(=O)(=O)N3CCC(C)CC3)CC2)cc1OC | . | . | . | . | . | / | / | /
CC1(C(=O)NS(=O)(=O)c2cccc(Cl)c2)CCN1C(=O)C1(c2ccccc2)CC1 (configuration not stated) | . | . | . | / | . | / | / | /
Cc1nc2ccc(C(=O)O)cc2c2c1CC(C)S2 (configuration not stated) | . | . | . | 79.1 | 54.3 | 60.7 | . | .
COc1ccc(N(C(C)=O)S(=O)(=O)c2cccs2)cc1 | . | . | . | . | . | / | / | /
Cc1ccc(CNC(=O)c2cc3c(=O)n4ccccc4nc3n(Cc3ccco3)c2=N)cc1 | . | . | . | . | . | / | / | /
O=c1c(OC2OC(CO)C(O)C(O)C2O)c(-c2ccc(O)c(O)c2)oc2cc(O)cc(O)c12 (configuration not stated) | . | . | . | . | . | . | . | /
O=C1Cc2cc(S(=O)(=O)Nc3cccc([N+](=O)[O-])c3)cc3c2N1CCC3 | . | . | . | . | . | / | / | /

Screening results (PubChem BioAssay)
